The values below come from ChEMBL document CHEMBL1137338, “Effects of substitution on 9-(3-bromo-4-fluorophenyl)-5,9-dihydro-3H,4H-2,6-dioxa-4- azacyclopenta[b]naphthalene-1,8-dione, a dihydropyridine ATP-sensitive potassium channel opener” (J Med Chem, 2006).

Sulfonylurea receptor 2, Kir6.2, sequence (Q14654 whole entry, canonical isoform): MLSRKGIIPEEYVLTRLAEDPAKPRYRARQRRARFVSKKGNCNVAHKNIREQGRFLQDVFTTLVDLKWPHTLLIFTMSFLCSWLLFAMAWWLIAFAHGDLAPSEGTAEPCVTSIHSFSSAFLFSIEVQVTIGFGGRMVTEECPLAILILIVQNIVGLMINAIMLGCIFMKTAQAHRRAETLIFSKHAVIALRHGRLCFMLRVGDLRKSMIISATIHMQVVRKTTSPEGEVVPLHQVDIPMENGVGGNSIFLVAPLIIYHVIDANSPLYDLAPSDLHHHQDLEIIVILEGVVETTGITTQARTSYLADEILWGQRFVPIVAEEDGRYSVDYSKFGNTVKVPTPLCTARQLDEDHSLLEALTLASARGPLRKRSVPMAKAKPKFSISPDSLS
Sulfonylurea receptor 2, Kir6.2, sequence (O60706 whole entry, canonical isoform): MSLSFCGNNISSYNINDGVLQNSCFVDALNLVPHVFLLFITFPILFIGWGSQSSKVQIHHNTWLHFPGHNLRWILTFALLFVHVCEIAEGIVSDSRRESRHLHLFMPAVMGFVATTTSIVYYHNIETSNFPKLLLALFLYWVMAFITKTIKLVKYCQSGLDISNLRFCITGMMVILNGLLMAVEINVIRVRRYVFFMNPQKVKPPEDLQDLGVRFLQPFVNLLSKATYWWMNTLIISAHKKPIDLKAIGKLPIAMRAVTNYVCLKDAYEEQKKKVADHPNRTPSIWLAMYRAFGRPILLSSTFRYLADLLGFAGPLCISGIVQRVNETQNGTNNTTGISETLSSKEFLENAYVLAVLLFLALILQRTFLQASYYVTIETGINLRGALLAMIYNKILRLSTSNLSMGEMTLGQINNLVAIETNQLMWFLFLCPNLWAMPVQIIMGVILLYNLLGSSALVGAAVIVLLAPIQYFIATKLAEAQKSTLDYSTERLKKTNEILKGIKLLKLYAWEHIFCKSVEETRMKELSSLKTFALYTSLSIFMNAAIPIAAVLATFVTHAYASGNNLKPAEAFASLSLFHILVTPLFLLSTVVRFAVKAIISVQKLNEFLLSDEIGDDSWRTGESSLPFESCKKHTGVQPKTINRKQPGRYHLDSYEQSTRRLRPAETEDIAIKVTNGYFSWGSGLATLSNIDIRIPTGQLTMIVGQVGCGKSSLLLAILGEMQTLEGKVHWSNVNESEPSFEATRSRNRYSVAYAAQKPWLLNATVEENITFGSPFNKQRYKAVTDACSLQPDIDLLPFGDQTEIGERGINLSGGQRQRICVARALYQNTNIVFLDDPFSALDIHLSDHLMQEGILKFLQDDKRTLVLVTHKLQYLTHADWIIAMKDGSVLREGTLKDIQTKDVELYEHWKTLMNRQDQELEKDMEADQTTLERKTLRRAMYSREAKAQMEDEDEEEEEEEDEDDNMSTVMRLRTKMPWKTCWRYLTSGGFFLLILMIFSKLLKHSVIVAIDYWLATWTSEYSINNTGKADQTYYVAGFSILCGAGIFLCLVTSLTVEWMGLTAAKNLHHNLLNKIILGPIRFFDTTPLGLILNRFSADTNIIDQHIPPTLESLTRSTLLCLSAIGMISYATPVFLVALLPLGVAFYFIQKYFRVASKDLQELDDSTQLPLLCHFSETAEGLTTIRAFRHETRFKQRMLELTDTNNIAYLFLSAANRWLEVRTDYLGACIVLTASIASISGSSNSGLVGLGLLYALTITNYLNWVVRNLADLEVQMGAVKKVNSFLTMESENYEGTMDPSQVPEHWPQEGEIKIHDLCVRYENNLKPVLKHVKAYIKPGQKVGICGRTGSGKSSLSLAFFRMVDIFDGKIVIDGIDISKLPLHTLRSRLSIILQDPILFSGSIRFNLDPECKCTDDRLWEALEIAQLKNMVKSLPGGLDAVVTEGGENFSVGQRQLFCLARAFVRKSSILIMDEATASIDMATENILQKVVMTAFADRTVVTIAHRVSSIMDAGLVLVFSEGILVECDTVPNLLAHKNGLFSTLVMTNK

The assay deals with Sulfonylurea receptor 2, Kir6.2 (Homo sapiens, UniProt O60706+Q14654). The experiment in a line: Ability to open human urinary bladder Kir6.2 channel containing SUR2B in Ltk cells by FLIPR assay. In kind it is functional, cell-based. The essentials:
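Ltk- cells stably transfected with the Kir6.2/SUR2B exon 17- splice variant. Membrane potential was followed with DiBAC dye in a 96-well cell-based kinetic fluorescence (FLIPR) assay. The highest concentration tested was 10 µM. Each compound's maximal fluorescence response was expressed as % of the response to the reference opener.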
In the case of `O=C1COCC2=C1C(c1ccc(F)c(Br)c1)C1=C(O)C3(CCCC3)OCC1=N2` (configuration not stated), the EC50 (as a rule, the concentration that produces a half-maximal response) was > 10000 nM. In the case of `CC[C@H]1OCC(O)=C2C1=NC1=C(C(=O)COC1)[C@H]2c1ccc(Cl)c(Br)c1` (racemic), a half-maximal effect (EC50) was put at 1620 nM. Consider `CCC[C@H]1OC(O)=C2C1=NC1=C(C(=O)COC1)[C@H]2c1ccc(F)c(Cl)c1` (racemic), for which the 50% effective concentration (EC50) is 67.6 nM. In the case of `CC[C@H]1OCC(O)=C2C1=NC1=C(C(=O)COC1)[C@H]2c1ccc(C)c(Br)c1` (racemic) it was 1580 nM; in that of `CCC[C@H]1OC(O)=C2C1=NC1=C(C(=O)COC1)[C@H]2c1ccc(Cl)c(Cl)c1` (racemic), 603 nM; in that of `CCC[C@H]1OC(O)=C2C1=NC1=C(C(=O)COC1)[C@H]2c1ccc(Br)c(Br)c1` (racemic), 331 nM. In the case of `CCC[C@H]1OC(O)=C2C1=NC1=C(C(=O)COC1)[C@H]2c1ccc(Cl)c(Br)c1` (racemic), the EC50 is 174 nM. In the case of `CC[C@@H]1OCC2=C(C1=O)[C@@H](c1ccc(F)c(Br)c1)C1=C(O)OCC1=N2` (racemic) it was > 10000 nM; in that of `C[C@H]1OC(O)=C2C1=NC1=C(C(=O)COC1)[C@H]2c1ccc(F)c(Br)c1` (racemic), 1000 nM. As to `CC[C@H]1OCC(O)=C2C1=NC1=C(C(=O)COC1)[C@H]2c1ccc(Cl)c(Cl)c1` (racemic), the half-maximal effective concentration (EC50) was 105 nM. As to `COC[C@H]1OC(O)=C2C1=NC1=C(C(=O)COC1)[C@H]2c1ccc(F)c(Br)c1` (racemic), a half-maximal response (EC50) required 22.9 nM. For `CCC[C@H]1OC(O)=C2C1=NC1=C(C(=O)COC1)[C@H]2c1ccc(C)c(Br)c1` (racemic), the EC50 was 398 nM. Compound `CCC[C@@H]1OC(O)=C2C1=NC1=C(C(=O)COC1)[C@H]2c1ccc(F)c(Br)c1` (racemic) had an EC50 of 5.13 nM. This EC50 is about 78-fold lower than that of the compound before. In the case of `CCC[C@H]1OC(O)=C2C1=NC1=C(C(=O)COC1)[C@H]2c1ccc(Br)c(Cl)c1` (racemic) it was 427 nM; in that of `CC[C@H]1OC(O)=C2C1=NC1=C(C(=O)COC1(C)C)[C@H]2c1ccc(F)c(Br)c1` (racemic), 3470 nM. The result for `CC[C@@H]1OC(O)=C2C1=NC1=C(C(=O)COC1)[C@H]2c1ccc(F)c(Br)c1` (racemic) reads 35.5 nM.

Consider `CC[C@@H]1OCC(O)=C2C1=NC1=C(C(=O)COC1)[C@H]2c1ccc(F)c(Br)c1` (racemic), for which the half-maximal effective concentration (EC50) was 14.1 nM. The compound `C[C@@H]1OCC2=C(C1=O)[C@H](c1ccc(F)c(Br)c1)C1=C(O)OCC1=N2` (racemic) gave an EC50 of 457 nM. The result for `CC[C@H]1OCC(O)=C2C1=NC1=C(C(=O)COC1)[C@H]2c1ccc(Br)c(Br)c1` (racemic) reads 135 nM. The result for `CC(C)C[C@H]1OC(O)=C2C1=NC1=C(C(=O)COC1)[C@H]2c1ccc(F)c(Br)c1` (racemic) reads > 10000 nM; that for `CC[C@H]1OCC(O)=C2C1=NC1=C(C(=O)COC1)[C@H]2c1ccc(F)c(Cl)c1` (racemic), 457 nM; that for `CCCC[C@H]1OC(O)=C2C1=NC1=C(C(=O)COC1)[C@H]2c1ccc(F)c(Br)c1` (racemic), 2190 nM. In the case of `CC[C@H]1OCC(O)=C2C1=NC1=C(C(=O)COC1)[C@H]2c1ccc(F)c(I)c1` (racemic) it was 12000 nM; in that of `CC[C@H]1OCC(O)=C2C1=NC1=C(C(=O)COC1)[C@H]2c1ccc(Br)c(Cl)c1` (racemic), 1000 nM.

As to `CC[C@H]1OCC(O)=C2C1=NC1=C(C(=O)COC1)[C@H]2c1ccc(F)c(Br)c1` (racemic), the response was half-maximal at 186 nM (EC50). As to `C[C@@H]1OCC2=C(C1=O)[C@@H](c1ccc(F)c(Br)c1)C1=C(O)OCC1=N2` (racemic), the EC50 was 501 nM. `CCC[C@H]1OC(O)=C2C1=NC1=C(C(=O)COC1)[C@H]2c1ccc(F)c(I)c1` (racemic): the concentration for a half-maximal effect (EC50) is 75.9 nM.

`C[C@@H]1OC(O)=C2C1=NC1=C(C(=O)COC1)[C@H]2c1ccc(F)c(Br)c1` (racemic) had an EC50 of 5.5 nM. Consider `CC[C@H]1OC(O)=C2C1=NC1=C(C(=O)C(C)(C)OC1)[C@H]2c1ccc(F)c(Br)c1` (racemic), for which a half-maximal effect (EC50) was put at 282 nM. The result for `CCCCC[C@H]1OC(O)=C2C1=NC1=C(C(=O)COC1)[C@H]2c1ccc(F)c(Br)c1` (relative stereo) reads > 10000 nM; that for `CC[C@H]1C2=C(C(=O)N1C)[C@H](c1ccc(F)c(Br)c1)C1=C(O)COCC1=N2` (relative stereo), > 10000 nM; that for `CCCCC[C@@H]1OC(O)=C2C1=NC1=C(C(=O)COC1)[C@H]2c1ccc(F)c(Br)c1` (relative stereo), > 10000 nM. In the case of `CC(C)[C@H]1OC(O)=C2C1=NC1=C(C(=O)COC1)[C@H]2c1ccc(F)c(Br)c1` (relative stereo) it was > 10000 nM. Consider `CC[C@@H]1C2=C(C(=O)N1C)[C@H](c1ccc(F)c(Br)c1)C1=C(O)COCC1=N2` (relative stereo), for which the EC50 is > 10000 nM. In the case of `CC1(C)OCC2=C(C1=O)C(c1ccc(F)c(Br)c1)C1=C(O)OCC1=N2` (single isomer, unassigned; (+)) it was 26.9 nM.

Compound `O=C1COCC2=C1C(c1ccc(F)c(Br)c1)C1=C(O)OCC1=N2` (stereo in doubt; 6) had an EC50 of 45.7 nM.

The compound `C[C@@H]1OCC2=C(C1=O)[C@@H](c1ccc(F)c(Br)c1)C1=C(O)OCC1=N2` (stereo in doubt; 7a) showed an EC50 of 174 nM. Compared with the last compound, the EC50 is about 3.8-fold higher. In the case of `C[C@@H]1OCC2=C(C1=O)[C@@H](c1ccc(F)c(Br)c1)C1=C(O)OCC1=N2` (stereo in doubt; 7b), the midpoint of the response, the EC50, lay at 513 nM. Compared with the last compound, the EC50 is about 2.9-fold higher. Consider `C[C@@H]1OCC2=C(C1=O)[C@H](c1ccc(F)c(Br)c1)C1=C(O)OCC1=N2` (stereo in doubt; 8a), for which the EC50 was 72.4 nM. Against the preceding compound, the EC50 is about 7.1-fold lower.

As for `C[C@@H]1OCC2=C(C1=O)[C@H](c1ccc(F)c(Br)c1)C1=C(O)OCC1=N2` (stereo in doubt; 8b), a half-maximal effect (EC50) was put at 295 nM. The result for `CC1(C)OCC2=C(C1=O)C(c1ccc(F)c(Br)c1)C1=C(O)OCC1=N2` (stereo in doubt; 9) reads 24 nM; that for `CC1(C)OCC2=C(C1=O)C(c1ccc(F)c(Br)c1)C1=C(O)OCC1=N2` (stereo in doubt; 9b), 2820 nM. Regarding `C[C@@H]1OC(O)=C2C1=NC1=C(C(=O)COC1)[C@H]2c1ccc(F)c(Br)c1` (stereo in doubt; 17b), the 50% effective concentration (EC50) was 51.3 nM. In the case of `C[C@H]1OC(O)=C2C1=NC1=C(C(=O)COC1)[C@H]2c1ccc(F)c(Br)c1` (stereo in doubt; 18a) it was 64.6 nM; in that of `C[C@H]1OC(O)=C2C1=NC1=C(C(=O)COC1)[C@H]2c1ccc(F)c(Br)c1` (stereo in doubt; 18b), 257 nM. In turn, `CC[C@@H]1OC(O)=C2C1=NC1=C(C(=O)COC1)[C@H]2c1ccc(F)c(Br)c1` (stereo in doubt; 20a) gave a 50% effective concentration (EC50) of 3.89 nM.

For the compound `CC[C@@H]1OC(O)=C2C1=NC1=C(C(=O)COC1)[C@H]2c1ccc(F)c(Br)c1` (stereo in doubt; 20b), the EC50 was 145 nM. In the case of `CCC[C@@H]1OC(O)=C2C1=NC1=C(C(=O)COC1)[C@H]2c1ccc(F)c(Br)c1` (stereo in doubt; 22a) it was 1 nM; in that of `CCC[C@@H]1OC(O)=C2C1=NC1=C(C(=O)COC1)[C@H]2c1ccc(F)c(Br)c1` (stereo in doubt; 22b), 3.72 nM; in that of `CCC[C@H]1OC(O)=C2C1=NC1=C(C(=O)COC1)[C@H]2c1ccc(F)c(Br)c1` (stereo in doubt; 23a), 3240 nM. In turn, `COC[C@H]1OC(O)=C2C1=NC1=C(C(=O)COC1)[C@H]2c1ccc(F)c(Br)c1` (stereo in doubt; 25a) had an EC50 of 479 nM. This EC50 lies about 6.8-fold lower than the previous one.

In the case of `COC[C@H]1OC(O)=C2C1=NC1=C(C(=O)COC1)[C@H]2c1ccc(F)c(Br)c1` (stereo in doubt; 25b), a half-maximal response (EC50) required 22.9 nM. `CCCC[C@H]1OC(O)=C2C1=NC1=C(C(=O)COC1)[C@H]2c1ccc(F)c(Br)c1` (stereo in doubt; 29a) had an EC50 of 5130 nM. In the case of `CC(C)C[C@H]1OC(O)=C2C1=NC1=C(C(=O)COC1)[C@H]2c1ccc(F)c(Br)c1` (stereo in doubt; 31a) it was 2510 nM.

Turning to `CC[C@H]1OC(O)=C2C1=NC1=C(C(=O)C(C)(C)OC1)[C@H]2c1ccc(F)c(Br)c1` (stereo in doubt; 36a), the EC50 was 437 nM. `CC[C@H]1OC(O)=C2C1=NC1=C(C(=O)C(C)(C)OC1)[C@H]2c1ccc(F)c(Br)c1` (stereo in doubt; 36b) showed a 50% effective concentration (EC50) of 550 nM. The result for `CC[C@H]1OC(O)=C2C1=NC1=C(C(=O)COC1(C)C)[C@H]2c1ccc(F)c(Br)c1` (stereo in doubt; 38a) reads 1580 nM. For the compound `CC[C@H]1OC(O)=C2C1=NC1=C(C(=O)COC1(C)C)[C@H]2c1ccc(F)c(Br)c1` (stereo in doubt; 38b), the EC50 is > 10000 nM. `CCC[C@H]1OC(O)=C2C1=NC1=C(C(=O)COC1)[C@H]2c1ccc(F)c(Cl)c1` (stereo in doubt; 39a): a half-maximal effect (EC50) was put at 3390 nM. This counts as single-digit micromolar.

Consider `CCC[C@H]1OC(O)=C2C1=NC1=C(C(=O)COC1)[C@H]2c1ccc(F)c(I)c1` (stereo in doubt; 41a), for which the EC50 was 1950 nM.

As to `CCC[C@H]1OC(O)=C2C1=NC1=C(C(=O)COC1)[C@H]2c1ccc(Cl)c(Cl)c1` (stereo in doubt; 42a), the midpoint of the response, the EC50, lay at 1320 nM. In the case of `CCC[C@H]1OC(O)=C2C1=NC1=C(C(=O)COC1)[C@H]2c1ccc(Cl)c(Cl)c1` (stereo in doubt; 42b) it was 2000 nM; in that of `CCC[C@H]1OC(O)=C2C1=NC1=C(C(=O)COC1)[C@H]2c1ccc(Cl)c(Br)c1` (stereo in doubt; 43a), 813 nM. In turn, `CCC[C@H]1OC(O)=C2C1=NC1=C(C(=O)COC1)[C@H]2c1ccc(Cl)c(Br)c1` (stereo in doubt; 43b) had an EC50 of 151 nM. In turn, `CCC[C@H]1OC(O)=C2C1=NC1=C(C(=O)COC1)[C@H]2c1ccc(Br)c(Cl)c1` (stereo in doubt; 44a) had an EC50 of 1050 nM. The compound `CCC[C@H]1OC(O)=C2C1=NC1=C(C(=O)COC1)[C@H]2c1ccc(Br)c(Cl)c1` (stereo in doubt; 44b) gave an EC50 of 437 nM. Against the preceding compound, the EC50 is about 2.4-fold lower. In the case of `CCC[C@H]1OC(O)=C2C1=NC1=C(C(=O)COC1)[C@H]2c1ccc(Br)c(Br)c1` (stereo in doubt; 45a) it was 1150 nM.
